Assay results from ChEMBL document CHEMBL5696442, “Discovery of type II inhibitors of TGFβ-activated kinase 1 (TAK1) and mitogen-activated protein kinase kinase kinase kinase 2 (MAP4K2)” (J Med Chem, 2015).

What was measured:
[1] = target: Proto-oncogene tyrosine-protein kinase Src (Homo sapiens, UniProt P12931); experiment: Inhibition of SRC ACT labeling site in human Huh-7 cells at 1 uM by KiNativ Profiling analysis relative to control; type: cell-based
[2] = target: Muscle, skeletal receptor tyrosine-protein kinase (Homo sapiens) (UniProt O15146); experiment: Inhibition of MUSK (unknown origin) at 10 uM by Ambit Kinomescan binding assay relative to control; values are per cent of control
Chain of Muscle, skeletal receptor tyrosine-protein kinase (Homo sapiens) (O15146 whole entry): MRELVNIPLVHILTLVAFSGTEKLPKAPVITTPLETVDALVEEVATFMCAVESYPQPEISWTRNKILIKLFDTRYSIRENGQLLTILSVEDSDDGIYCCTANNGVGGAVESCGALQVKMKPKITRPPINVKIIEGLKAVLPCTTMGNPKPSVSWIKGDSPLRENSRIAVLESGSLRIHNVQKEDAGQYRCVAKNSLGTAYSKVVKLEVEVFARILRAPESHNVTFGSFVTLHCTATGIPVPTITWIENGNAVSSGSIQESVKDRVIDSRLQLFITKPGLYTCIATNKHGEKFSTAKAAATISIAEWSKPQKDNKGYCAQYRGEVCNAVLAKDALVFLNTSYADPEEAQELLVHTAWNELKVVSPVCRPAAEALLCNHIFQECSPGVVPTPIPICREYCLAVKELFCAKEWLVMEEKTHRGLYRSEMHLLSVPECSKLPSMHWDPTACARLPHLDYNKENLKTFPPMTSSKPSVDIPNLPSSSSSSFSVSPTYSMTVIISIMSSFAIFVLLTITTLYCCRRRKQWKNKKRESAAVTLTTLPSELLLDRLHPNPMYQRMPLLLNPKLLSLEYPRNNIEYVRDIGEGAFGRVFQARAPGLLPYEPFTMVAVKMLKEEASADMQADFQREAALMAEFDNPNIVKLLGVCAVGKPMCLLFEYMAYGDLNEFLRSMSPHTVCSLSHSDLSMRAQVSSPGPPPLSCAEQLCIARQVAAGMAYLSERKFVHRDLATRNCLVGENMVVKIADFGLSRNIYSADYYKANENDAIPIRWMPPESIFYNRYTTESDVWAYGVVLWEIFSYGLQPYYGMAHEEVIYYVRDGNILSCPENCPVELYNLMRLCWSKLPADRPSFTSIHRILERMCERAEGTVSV

[3] = target: Misshapen-like kinase 1 (Homo sapiens) (UniProt Q8N4C8); experiment: Inhibition of ZC3 Lys2 labeling site in human A-375 cells at 5 uM by KiNativ Profiling analysis relative to control; type: cell-based
Chain of Misshapen-like kinase 1 (Homo sapiens) (Q8N4C8 whole entry, looked up): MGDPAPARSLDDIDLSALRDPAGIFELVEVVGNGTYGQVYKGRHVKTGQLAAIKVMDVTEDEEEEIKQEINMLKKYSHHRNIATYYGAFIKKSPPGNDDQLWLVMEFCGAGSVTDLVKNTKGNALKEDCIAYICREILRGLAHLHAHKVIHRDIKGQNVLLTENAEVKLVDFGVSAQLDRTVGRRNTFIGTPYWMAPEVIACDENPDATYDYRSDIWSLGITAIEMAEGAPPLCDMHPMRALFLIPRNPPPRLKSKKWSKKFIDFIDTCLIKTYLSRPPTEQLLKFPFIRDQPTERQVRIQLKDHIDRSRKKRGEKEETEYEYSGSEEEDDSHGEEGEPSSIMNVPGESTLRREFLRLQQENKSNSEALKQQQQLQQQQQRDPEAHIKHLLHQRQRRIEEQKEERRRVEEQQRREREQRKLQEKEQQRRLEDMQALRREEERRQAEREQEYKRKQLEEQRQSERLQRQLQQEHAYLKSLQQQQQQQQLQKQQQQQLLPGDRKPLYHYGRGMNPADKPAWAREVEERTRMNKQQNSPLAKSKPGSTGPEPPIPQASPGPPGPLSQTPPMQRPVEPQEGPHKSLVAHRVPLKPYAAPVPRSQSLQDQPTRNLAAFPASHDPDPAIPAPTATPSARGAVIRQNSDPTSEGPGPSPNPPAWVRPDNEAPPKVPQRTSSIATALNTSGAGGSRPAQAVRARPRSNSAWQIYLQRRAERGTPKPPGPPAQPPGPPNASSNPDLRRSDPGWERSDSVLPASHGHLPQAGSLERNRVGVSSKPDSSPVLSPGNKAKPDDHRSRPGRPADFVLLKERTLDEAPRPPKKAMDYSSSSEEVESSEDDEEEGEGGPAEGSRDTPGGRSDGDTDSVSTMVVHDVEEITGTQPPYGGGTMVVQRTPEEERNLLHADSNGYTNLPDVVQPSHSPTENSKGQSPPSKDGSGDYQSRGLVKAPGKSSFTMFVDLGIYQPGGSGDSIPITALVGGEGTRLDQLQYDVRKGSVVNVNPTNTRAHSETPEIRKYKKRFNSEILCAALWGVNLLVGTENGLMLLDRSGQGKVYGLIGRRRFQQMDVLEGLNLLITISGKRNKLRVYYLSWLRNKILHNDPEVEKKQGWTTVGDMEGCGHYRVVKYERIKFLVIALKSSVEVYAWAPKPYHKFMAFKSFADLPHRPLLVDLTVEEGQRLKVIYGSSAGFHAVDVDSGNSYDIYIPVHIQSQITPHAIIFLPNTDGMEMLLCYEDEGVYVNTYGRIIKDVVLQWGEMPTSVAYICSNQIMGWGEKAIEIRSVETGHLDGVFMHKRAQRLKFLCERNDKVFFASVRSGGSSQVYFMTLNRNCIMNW

[4] = target: T1, Serine/threonine-protein kinase Nek1 (Homo sapiens) (UniProt Q96PY6); experiment: Inhibition of NEK1 Lys2 labeling site in human Huh-7 cell lysate at 1 uM by KiNativ Profiling analysis relative to control; type: subcellular
T1 sequence (whole entry): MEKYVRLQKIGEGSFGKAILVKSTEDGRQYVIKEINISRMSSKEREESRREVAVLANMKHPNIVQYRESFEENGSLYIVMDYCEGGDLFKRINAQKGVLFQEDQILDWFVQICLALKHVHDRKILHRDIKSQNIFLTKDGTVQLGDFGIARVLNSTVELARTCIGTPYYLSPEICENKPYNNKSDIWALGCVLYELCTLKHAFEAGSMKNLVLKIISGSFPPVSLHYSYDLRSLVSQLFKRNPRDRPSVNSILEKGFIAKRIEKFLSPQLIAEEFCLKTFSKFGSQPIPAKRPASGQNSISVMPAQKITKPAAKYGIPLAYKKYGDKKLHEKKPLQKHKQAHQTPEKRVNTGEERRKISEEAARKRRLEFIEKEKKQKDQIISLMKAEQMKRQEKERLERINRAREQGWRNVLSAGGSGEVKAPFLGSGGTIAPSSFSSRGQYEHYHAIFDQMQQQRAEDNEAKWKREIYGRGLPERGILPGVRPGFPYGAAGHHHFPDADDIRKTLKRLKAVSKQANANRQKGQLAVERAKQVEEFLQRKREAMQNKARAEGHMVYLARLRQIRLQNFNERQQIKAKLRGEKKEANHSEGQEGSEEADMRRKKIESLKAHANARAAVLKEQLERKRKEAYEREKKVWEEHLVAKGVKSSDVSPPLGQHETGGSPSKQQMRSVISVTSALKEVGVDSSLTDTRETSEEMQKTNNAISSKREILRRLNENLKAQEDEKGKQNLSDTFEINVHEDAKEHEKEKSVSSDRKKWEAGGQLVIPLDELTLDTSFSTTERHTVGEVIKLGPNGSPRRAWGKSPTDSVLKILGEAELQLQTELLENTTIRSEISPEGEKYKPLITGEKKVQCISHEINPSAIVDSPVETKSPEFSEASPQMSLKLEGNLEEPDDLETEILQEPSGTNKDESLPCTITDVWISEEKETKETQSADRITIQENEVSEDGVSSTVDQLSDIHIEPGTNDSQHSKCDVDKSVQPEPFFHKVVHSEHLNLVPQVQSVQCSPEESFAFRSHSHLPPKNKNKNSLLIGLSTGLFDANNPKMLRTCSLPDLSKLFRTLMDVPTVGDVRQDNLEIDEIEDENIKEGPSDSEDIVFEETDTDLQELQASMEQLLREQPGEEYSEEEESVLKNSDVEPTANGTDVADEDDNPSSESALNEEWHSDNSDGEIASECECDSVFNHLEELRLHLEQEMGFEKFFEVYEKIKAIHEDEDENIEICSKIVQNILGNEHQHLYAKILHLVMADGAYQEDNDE

[5] = target: Cyclin-dependent kinase 12 (Homo sapiens) (UniProt Q9NYV4); experiment: Inhibition of CRK7 Lys2 labeling site in human Huh-7 cells at 1 uM by KiNativ Profiling analysis relative to control; type: cell-based
[6] = target: Ribosomal protein S6 kinase alpha-1 (Homo sapiens) (UniProt Q15418); experiment: Inhibition of C-terminal RSK1 kinase domain 2 (unknown origin) at 1 uM by Ambit Kinomescan binding assay relative to control
Chain of Ribosomal protein S6 kinase alpha-1 (Homo sapiens) (Q15418 whole entry, the tested form may be a part): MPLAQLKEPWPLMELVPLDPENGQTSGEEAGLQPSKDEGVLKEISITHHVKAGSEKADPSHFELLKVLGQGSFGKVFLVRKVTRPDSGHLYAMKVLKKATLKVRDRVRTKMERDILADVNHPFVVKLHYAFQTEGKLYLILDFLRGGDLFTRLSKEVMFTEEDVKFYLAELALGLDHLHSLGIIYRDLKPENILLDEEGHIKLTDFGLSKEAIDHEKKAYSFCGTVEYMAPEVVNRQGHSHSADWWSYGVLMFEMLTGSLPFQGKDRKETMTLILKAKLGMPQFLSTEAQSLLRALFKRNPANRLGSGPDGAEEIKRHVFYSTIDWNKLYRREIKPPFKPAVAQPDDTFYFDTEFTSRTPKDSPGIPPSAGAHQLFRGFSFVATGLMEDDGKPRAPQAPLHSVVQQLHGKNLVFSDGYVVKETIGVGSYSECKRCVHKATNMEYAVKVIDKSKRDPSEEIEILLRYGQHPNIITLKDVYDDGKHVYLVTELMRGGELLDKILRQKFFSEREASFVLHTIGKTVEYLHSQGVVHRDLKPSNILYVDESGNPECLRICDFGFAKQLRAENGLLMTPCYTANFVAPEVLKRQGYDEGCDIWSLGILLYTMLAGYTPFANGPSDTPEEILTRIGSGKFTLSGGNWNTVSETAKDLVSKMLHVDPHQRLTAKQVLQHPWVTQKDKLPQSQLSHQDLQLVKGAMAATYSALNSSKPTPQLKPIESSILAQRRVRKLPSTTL
In short: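 In vitro ATP-site competition binding assay against a panel of over 420 kinases (KinomeScan), with compound tested at 10 or 1 μM.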

[7] = target: Cyclin-dependent kinase 18 (Homo sapiens) (UniProt Q07002); experiment: Inhibition of PCTAIRE3 Lys1 labeling site harbouring SKLTENLVALKEIRLEHEEGAPCTAIR in human A-375 cells at 0.05 uM by KiNativ Profiling analysis relative to control; type: cell-based
Chain of Cyclin-dependent kinase 18 (Homo sapiens) (Q07002 whole entry): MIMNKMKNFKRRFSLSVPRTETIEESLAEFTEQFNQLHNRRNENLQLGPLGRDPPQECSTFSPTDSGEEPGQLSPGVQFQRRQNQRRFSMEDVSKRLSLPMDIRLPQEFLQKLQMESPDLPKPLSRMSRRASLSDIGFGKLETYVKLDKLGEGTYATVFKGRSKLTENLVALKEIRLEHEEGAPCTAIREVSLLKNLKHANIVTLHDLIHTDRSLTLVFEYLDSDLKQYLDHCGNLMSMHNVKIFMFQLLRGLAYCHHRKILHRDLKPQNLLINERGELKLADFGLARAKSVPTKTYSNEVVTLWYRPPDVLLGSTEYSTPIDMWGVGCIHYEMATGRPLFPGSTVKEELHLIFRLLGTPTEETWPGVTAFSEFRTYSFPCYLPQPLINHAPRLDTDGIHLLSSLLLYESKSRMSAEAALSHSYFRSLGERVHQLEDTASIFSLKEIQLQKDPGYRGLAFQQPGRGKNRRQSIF

[8] = target: T2, Mitogen-activated protein kinase kinase kinase 3 (Homo sapiens) (UniProt Q99759); experiment: Inhibition of MAP3K3 (unknown origin) at 1 uM by Ambit Kinomescan binding assay relative to control; values are per cent of control
T2 sequence (whole entry): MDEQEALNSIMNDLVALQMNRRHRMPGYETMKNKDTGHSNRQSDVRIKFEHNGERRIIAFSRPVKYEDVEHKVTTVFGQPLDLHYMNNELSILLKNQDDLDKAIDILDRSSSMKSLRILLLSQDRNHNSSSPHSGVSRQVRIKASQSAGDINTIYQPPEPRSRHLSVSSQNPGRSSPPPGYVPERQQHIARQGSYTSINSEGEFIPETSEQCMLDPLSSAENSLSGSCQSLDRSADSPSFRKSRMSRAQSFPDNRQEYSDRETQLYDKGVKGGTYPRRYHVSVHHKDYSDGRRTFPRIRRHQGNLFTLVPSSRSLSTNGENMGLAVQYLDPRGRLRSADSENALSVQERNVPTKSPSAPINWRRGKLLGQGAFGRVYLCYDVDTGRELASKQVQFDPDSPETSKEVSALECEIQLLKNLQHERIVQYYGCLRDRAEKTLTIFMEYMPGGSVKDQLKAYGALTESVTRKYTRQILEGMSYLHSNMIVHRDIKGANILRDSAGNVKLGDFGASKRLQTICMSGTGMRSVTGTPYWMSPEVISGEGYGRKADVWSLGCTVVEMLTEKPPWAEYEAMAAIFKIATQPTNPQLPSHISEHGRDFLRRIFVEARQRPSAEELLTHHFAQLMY

[9] = target: Glycogen synthase kinase-3 beta (Homo sapiens) (UniProt P49841); experiment: Inhibition of GSK3B Lys2 labeling site in human A-375 cells at 0.05 uM by KiNativ Profiling analysis relative to control; type: cell-based
Chain of Glycogen synthase kinase-3 beta (Homo sapiens) (P49841 whole entry, looked up): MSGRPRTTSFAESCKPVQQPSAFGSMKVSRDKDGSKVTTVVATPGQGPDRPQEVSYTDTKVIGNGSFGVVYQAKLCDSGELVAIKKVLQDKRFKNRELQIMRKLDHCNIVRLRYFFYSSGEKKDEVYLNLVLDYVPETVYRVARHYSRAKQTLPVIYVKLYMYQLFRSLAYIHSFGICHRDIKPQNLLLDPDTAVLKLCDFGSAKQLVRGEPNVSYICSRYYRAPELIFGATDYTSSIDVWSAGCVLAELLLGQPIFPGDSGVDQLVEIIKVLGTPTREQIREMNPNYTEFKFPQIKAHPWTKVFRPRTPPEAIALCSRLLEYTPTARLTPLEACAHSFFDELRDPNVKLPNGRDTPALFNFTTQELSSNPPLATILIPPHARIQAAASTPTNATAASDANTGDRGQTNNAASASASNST

Chain of Proto-oncogene tyrosine-protein kinase Src (P12931 2-536 limits assumed): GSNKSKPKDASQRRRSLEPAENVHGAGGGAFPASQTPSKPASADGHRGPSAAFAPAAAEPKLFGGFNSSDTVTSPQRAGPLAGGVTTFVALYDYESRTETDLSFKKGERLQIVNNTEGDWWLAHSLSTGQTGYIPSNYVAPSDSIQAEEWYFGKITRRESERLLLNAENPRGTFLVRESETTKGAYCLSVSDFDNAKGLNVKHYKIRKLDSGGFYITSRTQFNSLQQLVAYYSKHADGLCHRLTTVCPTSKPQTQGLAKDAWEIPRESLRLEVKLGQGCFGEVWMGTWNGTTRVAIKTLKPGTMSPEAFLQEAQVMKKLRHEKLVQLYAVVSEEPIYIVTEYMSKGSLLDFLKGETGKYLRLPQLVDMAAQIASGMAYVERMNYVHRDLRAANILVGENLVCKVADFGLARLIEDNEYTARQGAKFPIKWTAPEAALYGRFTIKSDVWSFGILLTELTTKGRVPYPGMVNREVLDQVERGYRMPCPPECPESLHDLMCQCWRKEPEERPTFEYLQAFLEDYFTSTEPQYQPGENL

With CCN1CCN(Cc2ccc(NC(=O)c3ccc(C)c(Oc4ccnc5[nH]ccc45)c3)cc2C(F)(F)F)CC1 the inhibition [1] was -0.3%, the % of control [2] was 0.2% and the inhibition [3] was 92.7%.
With CNc1cc(Oc2cc(C(=O)Nc3cc(N4CCN(C)CC4)cc(C(F)(F)F)c3)ccc2C)ncn1 the inhibition [4] was -1.1% and the inhibition [5] was 40.3%.
CCN1CCN(Cc2ccc(NC(=O)c3ccc(C)c(/C=C/c4cnc5[nH]ccc5c4OC)c3)cc2C(F)(F)F)CC1 gave an inhibition [6] of 50%, an inhibition [7] of 2.7% and a residual activity [8] of 2%. For the same compound, the inhibition [9] was 29.8%.
